# Source: ChEMBL document CHEMBL4627411, “Novel Piperidinyl-Azetidines as Potent and Selective CCR4 Antagonists Elicit Antitumor Response as a Single Agent and in Combination with Checkpoint Inhibitors” (J Med Chem, 2020)
# The source made the active and inactive calls. The rule behind the calls is not given here.
# Experiments:
# CT26 = experiment: Antitumor activity against mouse CT26 cells allografted in Balb/c mouse assessed as reduction in tumor volume at 50 mg/kg, po qd for 28 days starting from 3 days post inoculation measured twice weekly; format: functional, organism-based
# [1] = Oral bioavailability in cynomolgus monkey at 2 mg/kg; format: ADME, organism-based, Macaca fascicularis; conditions: in vivo
# [2] = target: C-C chemokine receptor type 1 (Homo sapiens) (UniProt P32246); experiment: Antagonist activity at human Gi/G0-coupled CCR1 receptor assessed as inhibition of CCL3-induced beta arrestin2 recruitment at 500 nM preincubated for 30 mins followed by CCL3 stimulation and measured after 90 to 180 mins by pathhunter assay
# [3] = target: C-X-C chemokine receptor type 3 (Homo sapiens) (UniProt P49682); experiment: Antagonist activity at human Gi/G0-coupled CXCR3 assessed as inhibition of CXCL11-induced beta arrestin2 recruitment at 500 nM preincubated for 30 mins followed by CXCL11 stimulation and measured after 90 to 180 mins by pathhunter assay
# [4] = target: Chemerin-like receptor 1 (Homo sapiens) (UniProt Q99788); experiment: Antagonist activity at human CMKLR1 expressed in CHOK1 cells assessed as inhibition of chemerin-induced beta arrestin2 recruitment at 500 nM preincubated for 30 mins followed by chemerin stimulation and measured after 90 to 180 mins by pathhunter assay; format: cell-based; conditions: CHO-K1
# [5] = Metabolic stability in human hepatocytes assessed as parent compound remaining at 1 uM after 60 mins by LC-MS/MS analysis; format: ADME, cell-based, Hepatocyte; conditions: read-out: Stability
# In short: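 Hepatocytes (human or rat). Compound incubated for 60 min; value is % parent remaining.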
# [6] = Terminal half life in cynomolgus monkey at 0.5 mg/kg, iv; format: ADME, organism-based, Macaca fascicularis; conditions: in vivo, read-out: beta t1/2 (converted)
# [7] = Oral bioavailability in rat at 2 mg/kg; format: ADME, organism-based; conditions: in vivo
# In short: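 Rat in vivo PK. Oral dose of 2 mg/kg; %F derived.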
# [8] = Half life in dog at 0.5 mg/kg, iv; format: ADME, organism-based, Canis lupus familiaris; conditions: in vivo
# Panc02 [9] = experiment: Antitumor activity against mouse Panc02 cells allografted in C57BL/6 mouse assessed as reduction in tumor growth at 50 mg/kg, po qd for 38 days in presence of anti-CTLA-4; format: functional, organism-based
# In short: (§1)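 Pan02-OVA syngeneic tumor model. Compound given 50 mg/kg PO QD on a therapeutic schedule, alone or combined with anti-CTLA-4 antibody; tumor growth tracked. Groups compared by two-tailed t-test.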
# [10] = target: C-C chemokine receptor type 3 (Homo sapiens) (UniProt P51677); experiment: Antagonist activity at human Gi/G0-coupled CCR3 receptor expressed in CHO-K1 cells assessed as inhibition of CCL13-induced beta arrestin2 recruitment at 500 nM preincubated for 30 mins followed by CCL13 stimulation and measured after 90 to 180 mins by pathhunter assay; format: cell-based
# Panc02 [11] = experiment: Antitumor activity against mouse Panc02 cells implanted in po dosed C57BL/6 mouse assessed as inhibition of GFP-positive Treg cell migration in to tumor micro environment administered 30 mins prior to Treg cell population addition followed by daily compound dosing for 5 days and measured on day 6 by flow cytometry analysis; format: functional, organism-based
# In short: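 Pan02 pancreatic ductal adenocarcinoma mice. Oral compound at several doses; adoptively transferred GFP+ iTreg counted in the tumor, with spleen, skin and lung also examined.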
# [12] = Clearance in mouse at 0.5 mg/kg, iv; format: ADME, organism-based; conditions: in vivo
# [13] = target: C-C chemokine receptor type 5 (Homo sapiens) (UniProt P51681); experiment: Antagonist activity at human Gi/G0-coupled CCR5 receptor expressed in CHOK1 cells assessed as inhibition of CCL3-induced beta arrestin2 recruitment at 500 nM preincubated for 30 mins followed by CCL3 stimulation and measured after 90 to 180 mins by pathhunter assay; format: cell-based; conditions: CHO-K1
# Panc02 [14] = experiment: Antitumor activity against mouse Panc02 cells allografted in C57BL/6 mouse assessed as reduction in tumor growth at 50 mg/kg, po qd for 38 days; format: functional, organism-based; in short: as §1
# [15] = target: C-C chemokine receptor type 10 (Homo sapiens) (UniProt P46092); experiment: Antagonist activity at human Gi/G0-coupled CCR10 receptor expressed in human U2OS cells assessed as inhibition of CCL27-induced beta arrestin2 recruitment at 500 nM preincubated for 30 mins followed by CCL27 stimulation and measured after 90 to 180 mins by pathhunter assay; format: cell-based
# [16] = target: C-C chemokine receptor type 2 (Homo sapiens) (UniProt P41597); experiment: Antagonist activity at human Gi/G0-coupled […]-induced beta arrestin2 recruitment at 500 nM preincubated for 30 mins […] and measured after 90 to 180 mins by pathhunter assay
# [17] = Oral bioavailability in dog at 2 mg/kg; format: ADME, organism-based, Canis lupus familiaris; conditions: in vivo
# [18] = target: C-C chemokine receptor type 8 (Homo sapiens) (UniProt P51685); experiment: Antagonist activity at human CCR8 receptor assessed as inhibition of CCL1-induced beta arrestin2 recruitment at 500 nM preincubated for 30 mins followed by CCL1 stimulation and measured after 90 to 180 mins by pathhunter assay
# [19] = target: C-X-C chemokine receptor type 6 (Homo sapiens) (UniProt O00574); experiment: Antagonist activity at human Gi/G0-coupled CXCR6 assessed as inhibition of CXCL16-induced beta arrestin2 recruitment at 500 nM preincubated for 30 mins followed by CXCL16 stimulation and measured after 90 to 180 mins by pathhunter assay
# [20] = Clearance in rat at 0.5 mg/kg, iv; format: ADME, organism-based; conditions: in vivo
# In short: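 Rat in vivo PK. Single IV dose of 0.5 mg/kg; clearance in mL/min/kg.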
# [21] = target: Atypical chemokine receptor 3 (Homo sapiens) (UniProt P25106); experiment: Antagonist activity at human CXCR7 assessed as inhibition of CXCL12-induced beta arrestin2 recruitment at 500 nM preincubated for 30 mins followed by CXCL12 stimulation and measured after 90 to 180 mins by pathhunter assay
# Atypical chemokine receptor 3 (Homo sapiens), sequence (P25106 whole entry): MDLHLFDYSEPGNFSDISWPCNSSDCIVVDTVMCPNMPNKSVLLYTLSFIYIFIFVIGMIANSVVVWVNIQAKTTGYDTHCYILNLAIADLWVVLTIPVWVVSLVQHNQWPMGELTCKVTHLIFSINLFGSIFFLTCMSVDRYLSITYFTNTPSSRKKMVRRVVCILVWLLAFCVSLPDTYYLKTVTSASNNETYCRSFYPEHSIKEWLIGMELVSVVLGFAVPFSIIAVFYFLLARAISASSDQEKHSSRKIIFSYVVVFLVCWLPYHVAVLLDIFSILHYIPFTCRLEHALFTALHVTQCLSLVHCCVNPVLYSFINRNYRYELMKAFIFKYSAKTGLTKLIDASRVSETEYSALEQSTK
# C-C chemokine receptor type 2 (Homo sapiens), sequence (P41597 whole entry, looked up): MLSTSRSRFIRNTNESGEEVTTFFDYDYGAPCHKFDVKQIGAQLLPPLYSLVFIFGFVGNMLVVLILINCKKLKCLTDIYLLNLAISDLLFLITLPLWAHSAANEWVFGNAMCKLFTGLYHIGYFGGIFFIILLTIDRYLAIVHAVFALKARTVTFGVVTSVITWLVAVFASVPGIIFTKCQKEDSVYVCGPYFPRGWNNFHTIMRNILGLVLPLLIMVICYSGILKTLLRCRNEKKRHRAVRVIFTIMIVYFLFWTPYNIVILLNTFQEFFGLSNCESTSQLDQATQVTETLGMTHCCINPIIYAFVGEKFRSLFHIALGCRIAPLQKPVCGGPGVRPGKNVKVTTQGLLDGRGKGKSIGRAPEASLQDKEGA
# C-C chemokine receptor type 3 (Homo sapiens), sequence (P51677 whole entry): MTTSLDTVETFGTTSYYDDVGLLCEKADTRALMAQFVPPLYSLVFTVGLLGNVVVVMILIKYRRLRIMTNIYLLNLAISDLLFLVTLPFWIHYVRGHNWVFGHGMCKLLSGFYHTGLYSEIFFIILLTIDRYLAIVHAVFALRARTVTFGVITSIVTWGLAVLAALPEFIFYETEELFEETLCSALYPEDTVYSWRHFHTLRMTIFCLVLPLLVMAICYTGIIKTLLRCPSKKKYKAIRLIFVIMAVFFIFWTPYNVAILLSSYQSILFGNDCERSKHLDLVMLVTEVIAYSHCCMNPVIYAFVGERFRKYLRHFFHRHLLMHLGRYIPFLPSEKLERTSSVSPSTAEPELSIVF
# Chemerin-like receptor 1 (Homo sapiens), sequence (Q99788 whole entry): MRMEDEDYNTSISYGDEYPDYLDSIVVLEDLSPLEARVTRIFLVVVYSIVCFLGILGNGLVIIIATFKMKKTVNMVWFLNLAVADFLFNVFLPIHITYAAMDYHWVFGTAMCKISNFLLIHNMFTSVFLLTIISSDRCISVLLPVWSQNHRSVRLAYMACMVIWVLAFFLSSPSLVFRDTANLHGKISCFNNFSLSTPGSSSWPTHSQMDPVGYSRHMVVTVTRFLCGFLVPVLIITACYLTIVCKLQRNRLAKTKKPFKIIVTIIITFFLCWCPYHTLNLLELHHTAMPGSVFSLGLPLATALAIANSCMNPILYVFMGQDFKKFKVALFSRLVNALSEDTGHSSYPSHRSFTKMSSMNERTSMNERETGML
# C-C chemokine receptor type 8 (Homo sapiens), sequence (P51685 whole entry): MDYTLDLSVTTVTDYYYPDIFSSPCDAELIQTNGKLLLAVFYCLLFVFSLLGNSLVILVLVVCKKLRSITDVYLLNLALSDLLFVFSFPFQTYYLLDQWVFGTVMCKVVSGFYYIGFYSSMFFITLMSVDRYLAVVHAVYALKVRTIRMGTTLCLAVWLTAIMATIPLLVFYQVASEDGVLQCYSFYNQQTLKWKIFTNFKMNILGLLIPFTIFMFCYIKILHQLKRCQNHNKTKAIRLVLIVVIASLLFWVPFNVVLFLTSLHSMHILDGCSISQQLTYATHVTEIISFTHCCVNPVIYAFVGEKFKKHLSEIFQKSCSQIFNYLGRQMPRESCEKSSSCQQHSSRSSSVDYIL
# C-X-C chemokine receptor type 3 (Homo sapiens), sequence (P49682 whole entry): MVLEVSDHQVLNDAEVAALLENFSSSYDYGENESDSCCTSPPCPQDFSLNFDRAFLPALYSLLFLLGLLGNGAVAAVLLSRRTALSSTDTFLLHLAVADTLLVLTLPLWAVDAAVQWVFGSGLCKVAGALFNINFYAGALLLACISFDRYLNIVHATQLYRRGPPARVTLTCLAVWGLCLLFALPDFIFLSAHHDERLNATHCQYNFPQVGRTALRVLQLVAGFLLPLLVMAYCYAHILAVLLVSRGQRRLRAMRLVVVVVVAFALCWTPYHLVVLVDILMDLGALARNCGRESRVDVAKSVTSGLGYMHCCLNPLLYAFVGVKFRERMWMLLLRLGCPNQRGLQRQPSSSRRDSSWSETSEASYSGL
# C-C chemokine receptor type 10 (Homo sapiens), sequence (P46092 whole entry): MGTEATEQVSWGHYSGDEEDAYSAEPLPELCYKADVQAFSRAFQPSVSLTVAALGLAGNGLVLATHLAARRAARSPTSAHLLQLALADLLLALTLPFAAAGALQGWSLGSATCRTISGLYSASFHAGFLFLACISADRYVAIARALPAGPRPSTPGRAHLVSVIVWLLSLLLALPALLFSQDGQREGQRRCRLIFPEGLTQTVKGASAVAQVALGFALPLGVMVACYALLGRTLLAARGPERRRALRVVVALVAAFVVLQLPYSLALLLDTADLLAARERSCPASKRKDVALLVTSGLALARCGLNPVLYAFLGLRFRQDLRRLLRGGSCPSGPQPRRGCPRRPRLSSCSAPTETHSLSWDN
# C-X-C chemokine receptor type 6 (Homo sapiens), sequence (O00574 whole entry, looked up): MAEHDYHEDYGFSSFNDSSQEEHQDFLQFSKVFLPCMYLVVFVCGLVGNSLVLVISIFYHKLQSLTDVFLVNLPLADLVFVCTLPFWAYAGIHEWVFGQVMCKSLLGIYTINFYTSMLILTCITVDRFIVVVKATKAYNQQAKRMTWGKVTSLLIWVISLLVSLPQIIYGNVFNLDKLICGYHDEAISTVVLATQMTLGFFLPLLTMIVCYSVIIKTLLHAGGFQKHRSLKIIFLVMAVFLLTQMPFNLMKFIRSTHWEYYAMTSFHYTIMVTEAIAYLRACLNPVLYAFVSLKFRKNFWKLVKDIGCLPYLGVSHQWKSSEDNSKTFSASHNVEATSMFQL
# C-C chemokine receptor type 1 (Homo sapiens), sequence (P32246 whole entry): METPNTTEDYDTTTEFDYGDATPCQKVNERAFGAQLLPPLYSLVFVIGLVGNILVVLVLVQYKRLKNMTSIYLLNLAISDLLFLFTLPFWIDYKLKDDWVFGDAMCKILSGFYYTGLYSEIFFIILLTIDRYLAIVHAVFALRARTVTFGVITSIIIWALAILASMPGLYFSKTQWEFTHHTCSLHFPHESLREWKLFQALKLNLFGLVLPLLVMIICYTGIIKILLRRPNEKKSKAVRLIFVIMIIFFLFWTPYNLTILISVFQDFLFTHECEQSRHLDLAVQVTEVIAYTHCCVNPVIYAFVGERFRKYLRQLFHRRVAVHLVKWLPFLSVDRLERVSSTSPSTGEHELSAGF
# C-C chemokine receptor type 5 (Homo sapiens), sequence (P51681 whole entry, looked up): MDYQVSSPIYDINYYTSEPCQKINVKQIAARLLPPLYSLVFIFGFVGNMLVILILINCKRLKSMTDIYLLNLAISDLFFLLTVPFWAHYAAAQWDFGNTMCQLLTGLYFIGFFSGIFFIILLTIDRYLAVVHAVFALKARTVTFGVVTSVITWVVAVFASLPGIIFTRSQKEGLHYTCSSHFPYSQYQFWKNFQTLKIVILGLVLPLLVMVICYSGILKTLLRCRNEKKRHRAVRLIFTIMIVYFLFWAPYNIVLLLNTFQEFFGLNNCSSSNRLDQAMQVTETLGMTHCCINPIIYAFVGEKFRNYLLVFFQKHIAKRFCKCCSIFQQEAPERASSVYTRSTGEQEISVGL
compound,measurement,setting,value
C[C@H](c1ccc(Cl)cc1Cl)n1nc(C#N)c2ncc(N3CC([C@H]4CCCN(CCO)C4)C3)nc21,Activity,CT26,Active
same,bioavailability,[1],41%
same,Activity,[2],inactive
same,Activity,[3],inactive
same,Activity,[4],inactive
same,"remaining at 1 h, 1 µM",[5],91%
same,half-life,[6],10.7 h
same,bioavailability,[7],49%
same,half-life,[8],12.7 h
same,Activity,Panc02 [9],Active
same,Activity,[10],inactive
same,Activity,Panc02 [11],Dose-dependent effect
same,clearance,[12],10.2 mL/min/kg
same,Activity,[13],inactive
same,Activity,Panc02 [14],Active
same,Activity,[15],inactive
same,Activity,[16],inactive
same,bioavailability,[17],44%
same,Activity,[18],inactive
same,Activity,[19],inactive
same,clearance,[20],47.6 mL/min/kg
same,Activity,[21],inactive
